A short description of data set [1]: melting temperature; fluorescence melt of hairpins on a sequencing array, two-state fit, raised by 9.35 °C to match UV melts. To be noted: sodium 0.088 M. In short, it runs like this: (§1)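 Cy3 fluorescence of library hairpins on a sequenced MiSeq flow cell, with annealed Cy3 and quencher oligos, was imaged in 50 mM Na-HEPES pH 8.0, 25 mM NaCl in 2.5 °C steps up to 60 °C. Signals were normalised to pre-quench Cy3 and to control variants. Melting temperature and folding enthalpy came from bootstrapped two-state fits, inverse-variance combined over four replicates. Fitted temperatures were raised by 9.35 °C to match UV melts.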

The nature of data set [2]: folding enthalpy; higher = less favourable; fluorescence melt of hairpins on a sequencing array, two-state fit. To be noted: sodium 0.088 M. In short, it runs like this:
as §1

GCCGAGCGAAAGCTGGC (((.(((....)))))): the Tm in data set [1] turned out to be 68.6 °C. Also, the folding enthalpy in data set [2] is -25.1 kcal/mol.

Take GCCGAGGGAAACCCCAGC ((.(.((....)).).)): the Tm in data set [1] was determined as 25.2 °C. For the same sequence, the folding enthalpy in data set [2] is -11.3 kcal/mol.

Turning to GCCGAGGGAAACCCCGAC (.((.((....)).)).), the Tm in data set [1] was 31 °C. Also, the folding enthalpy in data set [2] is -13.8 kcal/mol.

With GCCGAGGGAAACCCCGGC ((((.((....)).)))), in data set [1], the Tm worked out at 59.9 °C. Besides, the folding enthalpy in data set [2] was -40.2 kcal/mol.

In the case of GCCGATGGAAACATTGGC (((.(((....))).))), the Tm in data set [1] turned out to be 54.6 °C. The folding enthalpy in data set [2] was -55.2 kcal/mol.

With GCCGCAACGAAAGTTGGC (((..(((....)))))), the Tm in data set [1] is 48 °C. Moreover, the folding enthalpy in data set [2] is -11.2 kcal/mol.

For GCCGCAGGAAACCGCAGC ((.((.(....).)).)), the Tm in data set [1] is 31.2 °C. Further, in data set [2], the folding enthalpy is -9.87 kcal/mol.

Turning to GCCGCAGGAAACCGCGAC (.(((.(....).))).), the Tm in data set [1] came to 35.9 °C. The folding enthalpy in data set [2] is -15.6 kcal/mol.

Turning to GCCGCAGGAAACTGTGGC (((.(((....))).))), the Tm in data set [1] came to 60.3 °C. Moreover, the folding enthalpy in data set [2] is -39.4 kcal/mol.

As for GCCGCCCGAAAGGGGGC (((.(((....)))))), the Tm in data set [1] worked out at 68.7 °C. In data set [2], the folding enthalpy is -18 kcal/mol.

As for GCCGCCGAAAGGCAAGGC ((((((....)))..))), the Tm in data set [1] amounted to 65.5 °C. Also, the folding enthalpy in data set [2] was -24.6 kcal/mol.

Regarding GCCGCCGAAAGGCATGGC ((((((....)))..))), the Tm in data set [1] was found to be 63 °C. Further, the folding enthalpy in data set [2] is -19.9 kcal/mol.

On to GCCGCCGAAAGGCCCGGC ((((((....)))..))), for which the Tm in data set [1] turned out to be 48 °C. Moreover, the folding enthalpy in data set [2] is -17.4 kcal/mol.

GCCGCCGAAAGGCGTGGC ((((((....)))..))): in data set [1], the Tm came to 60.1 °C. The folding enthalpy in data set [2] is -12.6 kcal/mol.

Turning to GCCGCCGCGAAAGCGGGC (((..(((....)))))), the Tm in data set [1] worked out at 64 °C. Also, in data set [2], the folding enthalpy is -5.71 kcal/mol.

Take GCCGCGCGAAAGCACAGC ((.(.((....)).).)): the Tm in data set [1] stood at 46.9 °C. Also, the folding enthalpy in data set [2] is -13.6 kcal/mol.

With GCCGCGCGAAAGCACTGC ((.(.((....)).).)), the Tm in data set [1] is 38.2 °C. Also, in data set [2], the folding enthalpy is -18.7 kcal/mol.

For GCCGCGCGAAAGCAGGGC (((..((....))..))), in data set [1], the Tm was 61.5 °C. Moreover, in data set [2], the folding enthalpy is -23.1 kcal/mol.

For the sequence GCCGCGCGAAAGCGGAGC ((..(((....)))..)), the Tm in data set [1] came to 52.5 °C. The folding enthalpy in data set [2] was -12.8 kcal/mol.

On to GCCGCGCGAAAGCGGTGC ((..(((....)))..)), for which, in data set [1], the Tm worked out at 58 °C. In addition, the folding enthalpy in data set [2] is -16.2 kcal/mol.

Take GCCGCGCGAAAGCTCCGC ((.(.((....)).).)): the Tm in data set [1] was 33.2 °C. Also, the folding enthalpy in data set [2] was -7.61 kcal/mol.

For the sequence GCCGCTCGAAAGAGGGC (((.(((....)))))), in data set [1], the Tm turned out to be 55.2 °C. Besides, the folding enthalpy in data set [2] is -22.9 kcal/mol.

As for GCCGCTGCGAAAGCAGGC (((..(((....)))))), the Tm in data set [1] was determined as 65.1 °C. Moreover, the folding enthalpy in data set [2] was -9.88 kcal/mol.

For the sequence GCCGCTGGAAACAACGGC ((((.((....)).)))), in data set [1], the Tm amounted to 54.3 °C. In data set [2], the folding enthalpy was -37.1 kcal/mol.

On to GCCGGAGGAAACTCTGGC (((.(((....))).))), for which, in data set [1], the Tm came out at 54.8 °C. Also, the folding enthalpy in data set [2] was -34.6 kcal/mol.

In the case of GCCGGCGAAAGCCTAGGC ((((((....)))..))), the Tm in data set [1] was determined as 60.1 °C. For the same sequence, the folding enthalpy in data set [2] was -24.5 kcal/mol.

Turning to GCCGGCGAAAGCCTGGGC ((((((....)))..))), the Tm in data set [1] came to 60 °C. In data set [2], the folding enthalpy was -24.5 kcal/mol.

Consider GCCGGGCCGAAAGGCGGC (((..(((....)))))), for which, in data set [1], the Tm came out at 59.4 °C. Moreover, in data set [2], the folding enthalpy was -17.6 kcal/mol.

On to GCCGGGCGAAAGCCTCGC ((..(((....)))..)), for which the Tm in data set [1] is 48.3 °C. In addition, the folding enthalpy in data set [2] is -11.1 kcal/mol.

As to GCCGGGCGAAAGCGGGGC (((..((....))..))), in data set [1], the Tm was found to be 63.3 °C. The folding enthalpy in data set [2] is -22.9 kcal/mol.

For GCCGGGCGAAAGCTCCGC ((.(.((....)).).)), in data set [1], the Tm came out at 45.2 °C. Further, the folding enthalpy in data set [2] was -13.1 kcal/mol.

Turning to GCCGGGCGAAAGCTCTGC ((.(.((....)).).)), in data set [1], the Tm came to 41.4 °C. Further, the folding enthalpy in data set [2] was -18.5 kcal/mol.

Turning to GCCGGGCGAAAGCTTGGC (((..((....))..))), the Tm in data set [1] is 65.3 °C. Also, in data set [2], the folding enthalpy was -24.4 kcal/mol.

GCCGGGGGAAACCCCAGC ((.((((....)))).)): the Tm in data set [1] was found to be 50.3 °C. Besides, the folding enthalpy in data set [2] was -21.2 kcal/mol.

On to GCCGGGGGAAACTCCGGC (((((.(....).))))), for which the Tm in data set [1] came out at 68.5 °C. The folding enthalpy in data set [2] was -39.3 kcal/mol.

Turning to GCCGGTACGAAAGTAGGC (((..(((....)))))), in data set [1], the Tm is 48.7 °C. Moreover, in data set [2], the folding enthalpy is -24.7 kcal/mol.

Take GCCGGTCGAAAGACAGGC (((.(((....))).))): the Tm in data set [1] was 69 °C. Also, the folding enthalpy in data set [2] was -41.7 kcal/mol.

The values above are taken from the array DNA melting data of Ke et al. (doi:10.1101/2024.01.08.574731).
